Results on 13 compounds are retold here after paper PMC11094776 (Protein Science : A Publication of the Protein Society, 2024).

Test [1] addresses MBP‐AAA‐AF9 AHD Q336C/A502C (Homo sapiens, UniProt P42568, A502C/Q361C). The experiment in a line: Fluorescence polarization direct binding, MBP-AAA-AF9 AHD Q336C/A502C. The procedure, abridged:
(§1)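 Fusion protein expressed at 18°C in Rosetta (DE3) cells in TB medium. Cells were lysed by sonication in 50 mM Tris 7.4, 150 mM NaCl, 10% glycerol, 20 mM imidazole, 3 mM TCEP. Protein was captured on Ni-NTA, eluted with a 50–250 mM imidazole gradient, TEV-treated overnight (1:100 w/w), then run on Superdex 200 SEC. Stored at −80°C in 25 mM Tris 7.4, 150 mM NaCl, 1 mM TCEP.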

In another test the target is T1, MBP‐GS‐AF9 AHD (Homo sapiens, UniProt P42568).
T1 sequence (P42568 500-568): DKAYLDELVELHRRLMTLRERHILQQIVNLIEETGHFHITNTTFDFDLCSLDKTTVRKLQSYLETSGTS
Kind of test: Fluorescence polarization direct binding, MBP-GS-AF9 AHD. The procedure, abridged: as §1

Another test addresses T2, MBP‐RITK‐AF9 AHD (Homo sapiens, UniProt P42568).
T2 sequence (P42568 500-568): T1 sequence (P42568 500-568)
Kind of test: Fluorescence polarization direct binding, MBP-RITK-AF9 AHD. The procedure, abridged:
as §1

Test [2] concerns the target MBP‐AAAA‐AF9 AHD Q336C/K501C (Homo sapiens, UniProt P42568, Q361C). The experiment in a line: Fluorescence polarization direct binding, MBP-AAAA-AF9 AHD Q336C/K501C. Put shortly: as §1
The target in the next test is T3, MBP‐AAAA‐AF9 AHD (Homo sapiens, UniProt P42568).
T3 sequence (P42568 500-568): T1 sequence (P42568 500-568)
Kind of test: Fluorescence polarization direct binding, MBP-AAAA-AF9 AHD.

Another test deals with T4, MBP‐AAA‐AF9 AHD (Homo sapiens, UniProt P42568).
T4 sequence (P42568 500-568): T1 sequence (P42568 500-568)
The experiment in a line: Fluorescence polarization direct binding, MBP-AAA-AF9 AHD.

For the next test, the system named is AF9 AHD. The conditions noted are these: cited from earlier work; for interaction sites within the DOT1L sequence: ref Kuntimaddi et al., 2015.
The subject of a further test is ENL AHD. The conditions noted are these: ref Kabra & Bushweller, 2022; cited from earlier work.
For test [3], the target named is DOT1L (879–888 aa) derived fluorescent labeled peptide. Kind of test: fluorescence polarisation.
Test [4] has as its target AF4 (761–770 aa) derived fluorescent labeled peptide (UniProt P51825). The experiment in a line: fluorescence polarisation.

Non-standard residues stand in square brackets, D forms with d. Residues, ends and D or L forms follow the SMILES beside them. No end group written: not given here. *: point of attachment. FITC = O=C1OC2(c3ccc(O)cc3Oc3cc(O)ccc32)c2ccc(NC(=S)*)cc21; βAla = NCCC(=O)O

Take `CC[C@H](C)[C@H](NC(=O)[C@H](CCCCN)NC(=O)[C@@H](NC(=O)[C@H](CCSC)NC(=O)[C@H](CC(C)C)NC(=O)CCNC(=O)CCNC(=O)[C@H](CCCCNC(=S)Nc1ccc2c(c1)C(=O)OC21c2ccc(O)cc2Oc2cc(O)ccc21)NC(C)=O)C(C)C)C(=O)N[C@H](C(=O)N[C@@H](CC(C)C)C(=O)N[C@@H](CC(=O)O)C(=O)N[C@@H](CC(C)C)C(=O)N[C@@H](CC(C)C)C(N)=O)[C@@H](C)O` [AF4 (761–770 aa)] (Ac-K(FITC)[βAla][βAla]LMVKITLDLL-NH2): the Kd stood at 3.49 ± 0.18 nM in test [1], 3.7 ± 0.94 nM on MBP‐GS‐AF9 AHD, 1.31 ± 0.05 nM at MBP‐RITK‐AF9 AHD and 1.26 ± 0.11 nM in test [2].

Turning to `CC[C@H](C)[C@H](NC(=O)[C@H](CO)NC(=O)[C@@H](NC(=O)[C@@H]1CCCN1C(=O)[C@H](CC(C)C)NC(=O)CCNC(=O)CCNC(=O)[C@H](CCCCNC(=S)Nc1ccc2c(c1)C(=O)OC21c2ccc(O)cc2Oc2cc(O)ccc21)NC(C)=O)C(C)C)C(=O)N1CCC[C@H]1C(=O)N[C@@H](CC(C)C)C(=O)N[C@@H](C)C(=O)N[C@@H](CO)C(=O)N[C@H](C(N)=O)C(C)C` [DOT1L (879–888 aa)] (Ac-K(FITC)[βAla][βAla]LPVSIPLASV-NH2), the dissociation constant (Kd) in test [1] came to 20.9 ± 2.59 nM; on MBP‐GS‐AF9 AHD, 17.9 ± 3.49 nM; on MBP‐RITK‐AF9 AHD it was 7.86 ± 0.76 nM; at MBP‐AAAA‐AF9 AHD, 15.6 ± 1.93 nM; in test [2], 10.7 ± 2.84 nM; on MBP‐AAA‐AF9 AHD, 8.79 ± 0.41 nM.

Turning to “AF4 peptide: AF4 peptide of prior reports (LMVKITLDLL; also: fluorescent label, dye and position not given here)”, in the test with AF9 AHD (prior reports, ref Kabra & Bushweller, 2022, Shen et al., 2013), the “affinity for AF9 AHD relative to DOT1L peptide” value was “higher affinity”.

Turning to “BCOR peptide (1176–1228): longer BCOR peptide (1176–1228) (TNSSSNHLEDPHYSELTNLKVCIELTGLHPKKQRHLLHLRERWEQQVSAADGK; UniProt Q6W2J9 1176-1228, looked up, fragment)”, the “binding affinity compared with short peptide (1176–1207)” value in the test with ENL AHD is reported as “higher binding affinity”; with AF9 AHD (AF9 AHD, ref Kabra & Bushweller, 2022) it was “higher binding affinity”.

For the compound LELQISIVEL [LELQISIVEL (638–647)], in the test on AF9 AHD, the “interaction sites within the DOT1L sequence” value is reported as “interaction sites”.

Turning to LPISIPLSTV [LPISIPLSTV (865–874)], the “binding site for the AHD” value in the test on AF9 AHD (mapped 10-amino acid DOT1L peptide, ref Grigsby et al., 2021, Shen et al., 2013) is reported as “binding site for the AHD”.

For LPVSIPLASV [LPVSIPLASV (879–888)], in the test on AF9 AHD, the “interaction sites within the DOT1L sequence” value is on record as “interaction sites”.

In test [3], “MBP‐AAAA‐AF9 AHD (from UniProt P42568 500-568) (domain or fragment)” registered a Kd of 15.6 nM.

In the case of “MBP‐AAAA‐AF9 AHD Q336C/K501C (from UniProt P42568 500-568) (domain or fragment)”, the Kd was found to be 1.26 nM in test [4] and 10.7 nM in test [3].

“MBP‐AAA‐AF9 AHD (from UniProt P42568 500-568) (domain or fragment)” displayed an equilibrium dissociation constant (Kd) in test [3] of 8.79 nM.

With “MBP‐AAA‐AF9 AHD Q336C/A502C (from UniProt P42568 500-568) (domain or fragment)”, the dissociation constant (Kd) in test [3] came to 20.9 nM.

With “MBP‐GS‐AF9 AHD (from UniProt P42568 500-568) (domain or fragment)”, the Kd in test [3] worked out at 17.9 nM.

Regarding “MBP‐RITK‐AF9 AHD (from UniProt P42568 500-568) (domain or fragment)”, the dissociation constant (Kd) in [4] turned out to be 1.31 nM; in test [3] it was 7.86 nM.
